Myeloid diff 2: myeloid differentiation induction; calls only at 10 µM; AID 624256; ER-HoxA9 myeloid progenitors, lysozyme-GFP differentiation, flow cytometry; hit rate 1% among 360,000;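 active = normalized GFP-positive differentiation at or above the plate's own cutoff, the solvent-only control mean plus 3 SD; inconclusive = no clear call, values can overlap the other calls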;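 also: cells exposed to compound for four days before flow analysis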
VLA-4 inh: inhibition in a human VLA-4 binding assay. P13612. VLA-4 expressing cells, ligand binding flow cytometry. inhibition, % (about 7 µM as worked out from the volumes in the protocol). hit rate 0.2% among 330,000. AID 2557; in the data active = inhibition above about 50%
Platelet DG rel: platelet dense granule release activity; hit rate 0.22% among 300,000; AID 1663; inhibition, %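 (compounds screened at 7.5 µM in platelet-rich plasma)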; human platelet-rich plasma, SFLLRN dense granule ATP release, luminescence;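 active = mean replicate score, as percent of positive control, at or above 50; inconclusive = mean below 50 but at least one replicate at or above 50; inactive = mean and every replicate below 50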
SENP1 FRET inh: SENP1 (human) catalytic domain inhibition. Q9P0U3. recombinant SENP1 catalytic domain, CyPet-SUMO1-YPet FRET cleavage. inhibition, % at 10 µM. hit rate 0.21% among 360,000;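 active = inhibition at least 30% at 10 µM, raw YFP signal under a set limit, fluorescence ratio 0.5 to 1.5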
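Assay system – human recombinant His6-tagged SENP1 catalytic domain enzyme · Input – SENP1 enzyme, 20 pM final · Buffer or medium – Tris pH 8 buffer plus EDTA, NaCl, BME, BSA, NP40, catalase · Schedule – 50 min reaction at room temperature · Technique – FRET read of cyan and yellow fluorescence · Control set – no-enzyme wells low, DMSO-plus-enzyme wells high control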
SENP1 inh conf: confirmation of human SENP1 SUMO protease inhibitors | shares compounds with SENP1 FRET inh | recombinant SENP1, CyPet-SUMO1-YPet FRET cleavage | inhibition, % at 10 µM | hit rate 34% among 520; in the data active = inhibition mostly above about 35%, no sharp cut-off; inactive = mostly below about 32%
SENP1 kinetic: confirmation of human SENP1 SUMO protease inhibitors, kinetic; shares compounds with SENP1 FRET inh; recombinant SENP1, CyPet-SUMO1-YPet FRET kinetic cleavage; inhibition, % at 10 µM; hit rate 26% among 520; in the data active = inhibition mostly above about 32%, no sharp cut-off; inactive = mostly below about 29%
A number is an active result; n = inactive; u = inconclusive; x = not tested or not shown; + = active, no number; ! = not confirmed by another sample. Rows were chosen to be rich in hits. Some 1.5% of all compounds tested hit in one or more screens of this group.

SMILES	Myeloid diff 2	VLA-4 inh	Platelet DG rel	SENP1 FRET inh	SENP1 inh conf	SENP1 kinetic
Cc1cccc(-c2c3c(=O)n(C)c(=O)n(C)c3c3cccnn23)c1	n	n	n	62	30	n
Cc1ccc(NC2=C(C(=O)c3ccccc3)N(C)S(=O)(=O)c3ccccc32)cc1	n	n	n	33	35	n
CN(C)CCNc1ccc(CO)c2oc3ccc(O)cc3c(=O)c12	x	x	x	58	65	39
COc1ccccc1Cc1c(-c2cccc(Br)c2)nc2ccc(Cl)cn12	n	x	x	33	n	n
COc1cc(O)c(C=Nc2ccccc2NS(=O)(=O)c2ccc(C)cc2)c(OC)c1	n	x	x	51	74	67
Cc1ccc(S(=O)(=O)NCc2nnnn2-c2ccc(F)cc2)cc1	n	x	x	n	x	x
O=C(NCc1cccnc1)C1CC(c2ccc(Cl)c(Cl)c2)=NO1 (stereo not given)	n	n	n	n	x	x
Cc1cccc(NC(=O)NN2CCN(C)CC2)c1C	n	n	n	n	x	x
CC(C)(C)N=Cc1c(O)ccc2oc3c(c12)CCCC3	n	n	n	31	n	n
O=C(Nc1ccc(Cl)cc1)c1ccc2c(c1)S(=O)(=O)c1ccccc1C2=O	n	n	n	33	n	n
COc1cc(OC)cc(C(=O)Nc2sc3c(c2C(N)=O)CCC3)c1	n	n	n	n	x	x
Cc1ccc2c(CC(=O)Nc3ccc(F)c(S(=O)(=O)N4CCOCC4)c3)coc2c1	n	n	x	n	x	x
COc1ccc(-c2c(Sc3ccccc3)c3cc(-c4ccc(OC)c(F)c4)ccc3n2C)cc1	n	x	x	30	n	n
CNC(C)c1cc(OC)ccc1OC (stereo not given)	n	n	n	n	x	x
CCOc1ccc(Cn2c3ccc(OC)cc3c3nc4ccccc4nc32)cc1OC	n	n	n	42	68	48
CCCOc1ccc(CNCCCOCC)cc1OC	n	n	n	n	x	x
O=[N+]([O-])c1ccc(Oc2cccc3cccnc23)c([N+](=O)[O-])c1	+	n	n	76	n	n
COc1ccc(C)cc1NC(=O)COC(=O)C1COc2ccccc2O1 (stereo not given)	n	n	x	n	x	x
Nc1cc2c([N+](=O)[O-])cccc2o1	n	n	n	63	n	n
Cc1ccc(-n2cc(-c3ccc([N+](=O)[O-])cc3)[nH]c2=S)c(C)c1	n	n	n	63	42	33
CSc1nnc2c(n1)OC(C)N(C(=O)c1ccccc1)c1ccccc1-2 (stereo not given)	n	n	n	30	n	34
N#Cc1ccc(-c2nc3ccc(Cl)cn3c2Cc2ccccc2C(F)(F)F)cc1	n	x	x	48	55	45
O=C1C=C(O)c2cccc3cccc1c23	n	n	n	45	66	42
COc1cccc(-c2nc(SC)nc3sc(C(=O)NC(C)(C)C)c(N)c23)c1	n	n	n	37	48	37
CCOC(=O)c1cnc(SCc2nc(N)nc(Nc3ccc(F)cc3)n2)nc1N	n	n	n	n	x	x
SMILES	Myeloid diff 2	VLA-4 inh	Platelet DG rel	SENP1 FRET inh	SENP1 inh conf	SENP1 kinetic
COc1ccc(S(=O)(=O)NC(C)C(=O)NCc2ccccn2)cc1Cl (stereo not given)	n	n	n	n	x	x
COc1ccc(Cl)cc1Cn1c(C)c(C(=O)NCc2cccc(Cl)c2)sc1=O	n	x	x	n	x	x
COc1cc(/C=C/C(=O)OCC(=O)Nc2ccc(C)cc2[N+](=O)[O-])ccc1O	n	n	n	38	n	n
COc1ccc(-c2ccc3c(c2)S(=O)(=O)c2cccc(C(=O)NCCOc4ccccc4Cl)c2C3=O)cc1OC	n	n	x	29	n	n
c1ccc(CN2CCN(C3=Nc4cccc5cccc3c45)CC2)cc1	n	x	n	83	89	53
COc1ccc(-c2cc(C(=O)OCC(=O)N3CCOCC3)c3ccccc3n2)cc1	n	n	x	n	x	x
CN1C[C@H](C(=O)N[C@]2(C)O[C@@]3(O)[C@@H]4CCCN4C(=O)[C@H](Cc4ccccc4)N3C2=O)CC2c3cccc4[nH]cc(c34)C[C@H]21 (stereo not given in full)	n	n	x	34!	n	n
CCOc1ccccc1-n1c(SCC(N)=O)nnc1-c1ccc(O)cc1	n	n	n	n	x	x
CCCCCCN1C=CC=C/C1=C/C=C(C#N)C#N	n	n	n	n	x	x
CCOC(=O)/C(C#N)=C/c1cc2ccccc2nc1N1CCOCC1	n	n	n	67	n	n
O=C(NCC1CCCO1)c1ccccc1-c1nc(-c2ccccc2F)no1 (stereo not given)	n	n	n	n	x	x
CCOc1ccc(NC(=O)/C=C/c2ccccc2)c([N+](=O)[O-])c1	n	n	n	37	n	n
COc1ccc(CCNC(=O)Cn2cnc3ccccc3c2=O)cc1OC	n	n	n	n	x	x
CN(C(=O)c1cc(S(=O)(=O)N2CCOCC2)cs1)c1ccccc1	n	n	n	n	x	x
COc1ccc(C(=O)N2CCNC(=O)C2)cc1S(=O)(=O)Nc1ccc(Br)cc1	n	n	x	n	x	x
COc1ccccc1NC(=O)Nc1nc(C(N)Cc2ccc(C(F)(F)F)cc2)cs1 (stereo not given)	n	x	x	n	x	x
Cc1cc(C)c(S(=O)(=O)ON2C(=O)c3ccccc3C2=O)cc1C	n	n	n	n	x	x
COc1ccccc1-n1cc(-c2ccc([N+](=O)[O-])cc2)[nH]c1=S	n	n	n	43	n	n
COc1ccc(C(C)=O)cc1COC(=O)c1cccnc1SC	n	n	n	n	x	x
COc1ccc(-c2nnc(C)c3nocc23)cc1	n	n	n	37	n	n
Cc1cc(C(=O)NCc2ccccc2F)c2ccccc2n1	n	n	n	43	51	41
COc1ccccc1Cc1c(-c2ccc(Cl)cc2)nc2ccc(Br)cn12	n	x	x	42	n	n
CC1(C(=O)NS(=O)(=O)C2CC2)CCCN(C(=O)c2ccc(F)c(Cl)c2)C1 (stereo not given)	n	x	x	n	x	x
CC(C(=O)c1ccc(Br)cc1)[n+]1cccc2ccccc21 (stereo not given)	+	n	n	52	n	n
CC(C(=O)c1ccc(Br)cc1)[n+]1cccc(NC(=O)c2ccccc2)c1 (stereo not given)	n	n	n	n	x	x
SMILES	Myeloid diff 2	VLA-4 inh	Platelet DG rel	SENP1 FRET inh	SENP1 inh conf	SENP1 kinetic
N#Cc1cc2nc(O)c(O)nc2cc1[N+](=O)[O-]	n	n	x	n	x	x
O=C1CCCC2=C1Sc1ccc(Cl)cc1N2	n	n	n	72	93	50
CCc1nnc(NC(=O)CCN2C(=O)/C(=C/c3cc(OC)c(OC)c(OC)c3)SC2=S)s1	n	n	n	48	39	n
Cc1sc(-c2ccccn2)nc1OC(=O)c1ccc(F)cc1F	n	n	n	51	50	69
O=C(NCc1cccnc1)C(=O)Nc1ccc([N+](=O)[O-])cc1	n	n	n	n	x	x
O=C(Nc1nccs1)c1cc2cc(Cl)ccc2oc1=O	n	n	n	45	96	83
